Data: the RNAGym collection of RNA variant scans (doi:10.1038/s41586-018-0170-7)

B1: tRNA (parent)
chain: GUUCCGUUGGCGUAAUGGUAACGCGUCUCCCUCCUAAGGAGAAGACUGCGGGUUCGAGUCCCGUACGGAACG

Variants of: B1
Assay: yeast fitness, log relative to wild type (ln ratio); higher = fitter; tRNA-Arg(CCU), competitive growth, 37 C, 1 M NaCl
Summary of the method: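 A combinatorial tRNA-Arg(CCU) variant library was carried on a HIS3 centromeric plasmid in BY4742 lacking the chromosomal gene, from two independent transformations. Pools grew 4 generations in SC-HIS at 30 °C, then ~6.5 generations (~26.5 h) in SC-HIS 1M NaCl at 37 °C, with three outputs per input. Variants were counted by 125 bp paired-end Illumina sequencing. Fitness is ln of each genotype's generations (OD-scaled log2 output/input frequency, inverse-variance weighted across replicates) over the wild-type's.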

Row | Variant | yeast fitness (ln)
1 | U2C C46U A70U | 0.0104
2 | C66U A70G | -0.0949
3 | U2G G6A C27U A43C C46U C66U A69G A70G C71U | -0.289
4 | G6U C27U A69G C71U | -0.342
5 | G1A G6A A43C C46U C66A A70U | -0.143
6 | G6A C27U A43C C46U C66U A69G A70U C71U | -0.447
7 | U2G C46U | -0.0208
8 | G1A G6U C27U C46U C66U A69G A70U C71U | -0.4
9 | U2C G6A C27U A43C A69G C71U | -0.29
10 | C27U A43C C66U A69G A70U | -0.361
11 | G1A U2C G6U C27U A43C C46U | -0.0772
12 | G1A G6U C46U A69G A70U | -0.0951
13 | G1A U2G C27U A43C C46U C66U A70U C71U | -0.329
14 | G1A U2C G6U C46U C66A A69G A70U | 0.0136
15 | G6A C46U A69G C71U | -0.109
16 | C27U A43C C46U A69G A70U C71U | -0.317
17 | G1A U2G G6U C27U C46U A69G A70U | -0.314
18 | U2C G6A C27U C66U A69G A70G C71U | -0.0741
19 | G6U C27U A43C A69G C71U | -0.384
20 | C46U C66A | -0.0399
21 | U2G G6U C66A C71U | -0.108
22 | G6A C27U C46U C66U A69G | -0.0373
23 | G1A U2C G6A C27U C46U C66U A69G A70G C71U | -0.0405
24 | G1A U2G G6U C27U A43C C66U A70U | -0.47

Row | Variant | yeast fitness (ln)
25 | G6U C46U C66U A70U | -0.297
26 | G1A U2C A43C C46U C66A A69G A70G C71U | -0.0434
27 | U2C C27U A43C C46U C66U | -0.0652
28 | G1A C27U A43C C66A A70U | -0.136
29 | G1A U2G C27U C46U C66A A70U C71U | -0.185
30 | A43C C66U A70G C71U | -0.156
31 | G1A A43C C66U A69G A70G | -0.243
32 | U2C G6U A43C C66U A70G C71U | -0.172
33 | G1A U2G G6A C27U C66U A70U | -0.234
34 | G6U C27U A43C C66U A70G | -0.407
35 | U2C G6A C66U A69G C71U | -0.225
36 | G6U C27U C66A A69G A70G C71U | -0.329
37 | G1A G6U C27U C46U C66A A69G A70G C71U | -0.58
38 | U2C A69G A70U C71U | -0.199
39 | C27U A43C C46U C66U A69G A70G C71U | -0.18
40 | G6A C27U A43C C46U | -0.084
41 | G1A U2G G6A C27U A69G A70U | -0.256
42 | U2C C27U C46U A69G C71U | -0.104
43 | A43C C46U C66A | -0.0152
44 | U2C G6U C27U C46U C66U A69G A70U C71U | -0.546
45 | G1A U2G C66A A69G A70G C71U | -0.235
46 | C66A | -0.00943
47 | G1A G6A C27U A43C C46U A69G A70G | -0.265
48 | U2G G6A C27U A43C A70U C71U | -0.242

Row | Variant | yeast fitness (ln)
49 | U2G A43C C46U C66U A70U C71U | -0.214
50 | U2G G6A A70G | -0.114
51 | U2G G6U C46U C66U A69G A70U C71U | -0.39
52 | G6U C27U A69G A70G C71U | -0.394
53 | U2C G6U C27U A43C A69G C71U | -0.343
54 | G1A U2C A43C C46U C66U A70G | -0.0459
55 | G1A U2C A43C C46U C66U A70U | -0.132
56 | G6U A43C C46U C66U A69G C71U | -0.321
57 | A70G | -0.00424
58 | A70U | 0.00232
59 | G6A C27U A43C C46U C66U A70U | -0.183
60 | G1A U2G G6A C27U C66A A70U C71U | -0.457
61 | G1A C27U C46U C71U | -0.0338
62 | G1A G6U C27U C46U C66A A70U C71U | -0.415
63 | G1A G6U C46U C66U A70U | -0.153
64 | G1A G6U A43C C66U A70G | -0.339
65 | U2G G6U C27U A43C C71U | -0.304
66 | G6U C27U A69G | -0.222
67 | U2C C46U C66A A69G A70G C71U | -0.128
68 | G6U C46U C66A C71U | -0.00198
69 | G6U C27U A43C | -0.197
70 | U2C C27U | -0.0171
71 | G1A U2C C27U C46U C66U A70G | -0.242
72 | G1A U2C C27U C46U C66U A70U | -0.0209

Row | Variant | yeast fitness (ln)
73 | G1A U2C C27U A69G C71U | -0.131
74 | G6U A43C C46U C66A A69G C71U | -0.548
75 | U2G G6U C27U C66U A70U | -0.342
76 | U2C C27U A43C C46U C66A A69G A70G | -0.0542
77 | U2C G6U C27U A43C C71U | -0.23
78 | U2C C27U A43C C46U C66U A70G C71U | -0.406
79 | U2C C66U | -0.207
80 | G1A U2C G6A C27U C46U C66U C71U | -0.348
81 | G1A G6A C46U C66A A70U | -0.134
82 | U2G G6A | -0.00406
83 | G1A U2G G6U C27U A43C A69G A70G C71U | -0.449
84 | G1A G6U C27U C66A | -0.254
85 | U2G G6A A43C C46U | -0.0442
86 | U2G A43C C46U C66U A70G | -0.0585
87 | G1A U2C C27U C66U A70U C71U | -0.256
88 | G1A U2G G6A C27U A70U C71U | -0.264
89 | G6U C27U C46U | -0.174
90 | G1A G6A C66A C71U | -0.0846
91 | G6U C27U C66U A70G | -0.288
92 | G6U C71U | -0.261
93 | U2G G6U C27U C66U A69G C71U | -0.427
94 | U2C G6U A70G | -0.0391
95 | G6U A70G C71U | -0.153
96 | U2G A43C C46U C66U | -0.14

Row | Variant | yeast fitness (ln)
97 | G1A U2C G6A A43C A70U | -0.113
98 | U2G C27U A43C A70G C71U | -0.151
99 | G6A C46U C66U A69G A70G | -0.0235
100 | G1A U2C G6U C46U A69G C71U | -0.0722
101 | G6A A43C C46U A69G C71U | -0.171
102 | U2G A43C C66U A69G A70G | -0.222
103 | G6U A43C C66U A69G A70U C71U | -0.393
104 | U2C C46U A70G C71U | -0.00238
105 | G1A U2G G6U | -0.102
106 | G1A U2C G6U A43C C66U A70G C71U | -0.335
107 | U2G C46U C66U A69G A70U | -0.0704
108 | U2G G6U C46U A70U | -0.0198
109 | U2C G6A A43C C66U A70G | -0.0213
110 | U2C G6A C66U A69G A70U | -0.222
111 | G1A C27U A69G A70U C71U | -0.421
112 | G1A U2C G6U C27U A70U C71U | -0.287
113 | G1A U2C G6A A43C C66U A69G A70U | -0.275
114 | G1A U2G C27U A43C C71U | -0.16
115 | G1A U2C G6U C27U C46U A69G A70U C71U | -0.392
116 | U2C A43C A69G A70U | -0.235
117 | U2C G6A C27U C46U A70G C71U | -0.239
118 | G1A A43C C66U A70G C71U | -0.235
119 | G1A A43C C46U C66U A69G A70U | -0.259
120 | G1A U2C C27U A69G A70G C71U | -0.0512

Row | Variant | yeast fitness (ln)
121 | U2G G6U A43C A69G A70G | -0.237
122 | U2C C27U C46U C66U A69G A70U C71U | -0.411
123 | U2G G6A C27U C66A A70U C71U | -0.244
124 | G1A U2C G6A A43C C46U C66U A70G | -0.0356
125 | G1A U2G G6U C27U A43C C66A A70U C71U | -0.433
126 | G6U C27U A70G | -0.302
127 | G1A U2G G6A A43C A70G | -0.304
128 | G1A U2C C46U C66A A70U | -0.0262
129 | G6A A43C | -0.0714
130 | G1A U2C C46U A69G A70G C71U | 0.00686
131 | G6U | -0.0403
132 | U2G G6A C27U C46U A69G C71U | -0.174
133 | G1A U2G G6A C27U C46U A70U C71U | -0.15
134 | U2C C27U C46U A69G A70U | -0.198
135 | G1A U2G C27U A43C C46U A69G A70G | -0.22
136 | G1A U2G C27U C46U C66U C71U | -0.21
137 | G1A U2C G6A A43C C66U A69G A70G C71U | -0.0387
138 | A43C C46U C66A A70U C71U | -0.128
139 | U2C A43C C46U A69G A70U C71U | -0.307
140 | G1A U2G A69G A70U C71U | -0.0282
141 | U2G C27U A43C C46U C66U A69G A70G C71U | -0.249
142 | G6U C27U A43C C46U C66U A69G A70G C71U | -0.444
143 | G1A U2G G6A A43C C46U A69G A70U C71U | -0.262
144 | G1A U2C G6U C27U A43C C46U A69G A70G C71U | -0.267

Row | Variant | yeast fitness (ln)
145 | U2C G6A C46U C66U | 0.00338
146 | G1A G6U C27U A69G A70U | -0.29
147 | U2C G6U A43C C46U A69G C71U | -0.17
148 | U2G C27U A43C C66A A69G A70U | -0.291
149 | G1A G6A C27U C66A A69G A70G C71U | -0.392
150 | G1A U2C A43C C66U A70U | -0.169
151 | U2G G6A C46U C66U A69G | -0.163
152 | U2G A43C C66U C71U | -0.343
153 | G1A G6U C27U C66U C71U | -0.389
154 | U2G G6A C27U C46U C66U A69G C71U | -0.277
155 | U2G C27U A43C A69G | -0.0811
156 | G6U C27U A43C C66A A70U | -0.185
157 | C27U C46U C66U A69G A70G | -0.197
158 | G6A C27U A43C C46U A70U C71U | -0.239
159 | U2G C66U | -0.0538
160 | G1A U2G G6U A43C C66U A69G A70G C71U | -0.368
161 | G6A A43C C46U C66U A69G A70U C71U | -0.233
162 | U2C G6A C46U A69G A70U C71U | -0.183
163 | G1A U2G G6U C27U C66U A70G C71U | -0.325
164 | G1A U2C G6U C46U A70U C71U | -0.033
165 | G6U C66U A69G A70G | -0.271
166 | G6U C66U A69G A70U | -0.261
167 | G1A C27U C66A A69G A70G C71U | -0.325
